Laboratory results as given in ChEMBL document CHEMBL4808178 (J Med Chem, 2021).
Active and inactive are the calls of the source. The calls are words filed in the database; no cut-off is given here.

Experiments:
[1] = Volume of distribution in Sprague-Dawley rat at 25 mg/kg, po measured up to 48 hrs by LC-MS/MS analysis; format: ADME, organism-based; conditions: in vivo
How it was run: (§1)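 Overnight-fasted male SD rats (250−270 g, n = 3/group), single oral 25 mg/kg in 5% CMC-Na (reference sodium salt in phosphate buffer); plasma at 0.25–48 h (12 timepoints), stored −40 °C; LC−MS/MS with internal-standard calibration 3–3000 ng/mL; parameters fitted by model.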

HCT-116 [2] = test: Effect on Wnt/beta-Catenin signaling in human HCT116 cells assessed as reduction in MMP7 mRNA level at 20 uM after 24 hrs by RT-qPCR analysis; format: functional, cell-based
How it was run: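 HCT-116 cells treated 24 h; total RNA by TRIZOL, one-step RT-qPCR: 55 °C 10 min, 95 °C 1 min, then 39 cycles of 95 °C 10 s and 60 °C 30 s, with melting-curve and no-template controls. β-Actin as internal standard; relative expression by 2^−ΔΔCt, mean ± SD (n = 3).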

L02 = test: Cytotoxicity against human L02 cells assessed as reduction in cell viability incubated for 72 hrs by MTT assay; format: cell-based; conditions: L02, 72 h
How it was run: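 About 5 × 10³ cells/well, seeded overnight at 37 °C, 5% CO₂, in DMEM or RPMI-1640 with 10% FBS and antibiotics. DMSO-dissolved compounds diluted in medium, exposure 72 h.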

[3] = Toxicity in BALB/c mouse xenografted with human HCT116 cells assessed as effect on spleen tissue at 60 to 90 mg/kg, po administered twice daily for 4 weeks and measured every 3 days by HE staining based assay; format: organism-based, HCT-116; conditions: in vivo, 672 h, dose 60-90 mg/kg
How it was run: (§2)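 Male 5-week BALB/c nude mice (16−18 g), 0.2 mL of 5 × 10⁷ cells/mL HCT-116 injected into right armpit; at ~100 mm³ randomized, 5/group; intragastric 60 or 90 mg/kg twice daily for 4 weeks; tumor volume and body weight every 3 days; after sacrifice heart, liver, spleen, lung, kidney HE-stained.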

[4] = target: T1, Aldehyde dehydrogenase 1A1 (Homo sapiens) (UniProt P00352); test: Inhibition of ALDH1A1 in human HCT116 cells at 5 uM after 24 hrs by aldefluor staining based fluorescence analysis; format: cell-based; conditions: HCT-116
T1 sequence (whole entry): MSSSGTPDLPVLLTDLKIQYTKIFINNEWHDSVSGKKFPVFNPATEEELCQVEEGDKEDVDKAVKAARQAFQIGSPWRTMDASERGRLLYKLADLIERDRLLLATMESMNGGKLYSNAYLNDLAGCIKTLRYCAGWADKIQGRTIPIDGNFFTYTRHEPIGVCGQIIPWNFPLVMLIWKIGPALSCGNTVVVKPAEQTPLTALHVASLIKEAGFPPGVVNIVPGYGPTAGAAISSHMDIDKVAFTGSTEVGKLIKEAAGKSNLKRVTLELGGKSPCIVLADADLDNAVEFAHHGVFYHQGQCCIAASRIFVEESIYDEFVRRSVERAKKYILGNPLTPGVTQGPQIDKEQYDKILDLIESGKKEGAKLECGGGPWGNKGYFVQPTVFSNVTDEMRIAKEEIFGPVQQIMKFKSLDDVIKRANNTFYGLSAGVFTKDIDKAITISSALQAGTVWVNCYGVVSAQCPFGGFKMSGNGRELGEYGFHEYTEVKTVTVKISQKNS
How it was run: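 HCT-116 cells, 2 × 10⁵/well, grown overnight at 37 °C, 5% CO₂, then treated 24 h (vehicle DMSO). Aldefluor staining read in FITC channel by FACS for proportion of ALDH⁺ cells; DEAB-pretreated cells set baseline fluorescence.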

[5] = Cmax in Sprague-Dawley rat at 25 mg/kg, po measured up to 48 hrs by LC-MS/MS analysis; format: ADME, organism-based; set-up: route oral, dose 25 mg/kg, time <=48; conditions: in vivo
How it was run: (§3)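 Overnight-fasted male SD rats (about 250−270 g), three per group, single oral 25 mg/kg; test compound suspended in 5% CMC-Na, control as sodium salt in phosphate buffer. Blood sampled 0.25–48 h, plasma by centrifugation, stored −40 °C, quantified by LC−MS/MS against plasma standard curve (3–3000 ng/mL) with internal standard; model-fitted PK parameters.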

[6] = MRT(0 to t) in Sprague-Dawley rat at 25 mg/kg, po measured up to 48 hrs by LC-MS/MS analysis; format: ADME, organism-based; conditions: in vivo; how it was run: as §1
HCT-116 [7] = test: Induction of apoptosis in human HCT116 cells assessed as upregulation of cleaved PARP level at 20 uM incubated for 24 hrs by Western blot analysis; format: functional, cell-based
How it was run: (§4)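 HCT-116 cells at 2 × 10⁵ cells/mL in DMEM/10% FBS, grown 12 h at 37 °C, then treated 24 h (vehicle DMSO). Lysates quantified by BCA, run on 10% SDS-PAGE, PVDF transfer, blocked in 5% milk/TBST, primary antibodies 4 °C overnight, HRP secondary 2 h, chemiluminescent detection; normalized to β-actin, n = 3.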

HCT-116 [8] = test: Induction of cell cycle arrest in human HCT116 cells assessed as accumulation at S phase at 20 uM after 24 hrs by propidium iodide-staining based flow cytometry (reference value: 36.43%); format: functional
[9] = Toxicity in BALB/c mouse xenografted with human HCT116 cells assessed as effect on liver tissue at 60 to 90 mg/kg, po administered twice daily for 4 weeks and measured every 3 days by HE staining based assay; format: organism-based, HCT-116; conditions: in vivo, 672 h, dose 60-90 mg/kg; how it was run: as §2
[10] = target: Glycogen synthase kinase-3 beta (Homo sapiens) (UniProt P49841); test: Inhibition of GSK3beta phosphorylation at serine 9 in human HCT-116 cells after 24 hrs by Western blot analysis; format: cell-based; conditions: dose 5-20 µM; how it was run: as §4
Sequence of Glycogen synthase kinase-3 beta (Homo sapiens) (P49841 whole entry, looked up): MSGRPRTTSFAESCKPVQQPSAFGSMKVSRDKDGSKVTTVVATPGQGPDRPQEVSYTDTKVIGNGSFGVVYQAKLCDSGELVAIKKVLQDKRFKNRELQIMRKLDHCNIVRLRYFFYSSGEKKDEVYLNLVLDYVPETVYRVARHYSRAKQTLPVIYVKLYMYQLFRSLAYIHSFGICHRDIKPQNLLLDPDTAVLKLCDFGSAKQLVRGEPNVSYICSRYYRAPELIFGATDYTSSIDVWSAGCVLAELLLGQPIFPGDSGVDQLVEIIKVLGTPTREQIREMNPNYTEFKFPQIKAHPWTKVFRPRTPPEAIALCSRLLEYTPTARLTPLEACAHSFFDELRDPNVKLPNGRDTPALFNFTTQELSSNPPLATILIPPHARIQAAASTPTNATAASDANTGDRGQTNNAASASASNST

HT-29 = test: Cytotoxicity against human HT-29 cells assessed as reduction in cell viability incubated for 72 hrs by MTT assay; format: functional, cell-based; conditions: HT-29, 72 h
HCT-116 [11] = test: Inhibition of cell stemness in human HCT116 cells assessed as reduction in SOX2 mRNA transcription levels at 20 uM after 24 hrs by RT-qPCR analysis; format: functional, cell-based
How it was run: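 Sorted ALDH⁺ HCT-116 cells treated 24 h; TRIZOL RNA, one-step RT-qPCR (RT 10 min 55 °C; 95 °C 1 min; 39 cycles 95 °C 10 s/60 °C 30 s) with melting-curve check; β-actin reference; fold change by 2^−ΔΔCt; t test, mean ± SD, n = 3.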

[12] = AUC(0 to infinity) in Sprague-Dawley rat at 25 mg/kg, po measured up to 48 hrs by LC-MS/MS analysis; format: ADME, organism-based; set-up: route oral, dose 25 mg/kg, time <=48; conditions: in vivo; how it was run: as §3
[13] = target: Epidermal growth factor receptor (Homo sapiens) (UniProt P00533); test: Inhibition of EGFR (unknown origin) assessed as residual activity at 1 uM relative to control
Sequence of Epidermal growth factor receptor (Homo sapiens) (P00533 whole entry): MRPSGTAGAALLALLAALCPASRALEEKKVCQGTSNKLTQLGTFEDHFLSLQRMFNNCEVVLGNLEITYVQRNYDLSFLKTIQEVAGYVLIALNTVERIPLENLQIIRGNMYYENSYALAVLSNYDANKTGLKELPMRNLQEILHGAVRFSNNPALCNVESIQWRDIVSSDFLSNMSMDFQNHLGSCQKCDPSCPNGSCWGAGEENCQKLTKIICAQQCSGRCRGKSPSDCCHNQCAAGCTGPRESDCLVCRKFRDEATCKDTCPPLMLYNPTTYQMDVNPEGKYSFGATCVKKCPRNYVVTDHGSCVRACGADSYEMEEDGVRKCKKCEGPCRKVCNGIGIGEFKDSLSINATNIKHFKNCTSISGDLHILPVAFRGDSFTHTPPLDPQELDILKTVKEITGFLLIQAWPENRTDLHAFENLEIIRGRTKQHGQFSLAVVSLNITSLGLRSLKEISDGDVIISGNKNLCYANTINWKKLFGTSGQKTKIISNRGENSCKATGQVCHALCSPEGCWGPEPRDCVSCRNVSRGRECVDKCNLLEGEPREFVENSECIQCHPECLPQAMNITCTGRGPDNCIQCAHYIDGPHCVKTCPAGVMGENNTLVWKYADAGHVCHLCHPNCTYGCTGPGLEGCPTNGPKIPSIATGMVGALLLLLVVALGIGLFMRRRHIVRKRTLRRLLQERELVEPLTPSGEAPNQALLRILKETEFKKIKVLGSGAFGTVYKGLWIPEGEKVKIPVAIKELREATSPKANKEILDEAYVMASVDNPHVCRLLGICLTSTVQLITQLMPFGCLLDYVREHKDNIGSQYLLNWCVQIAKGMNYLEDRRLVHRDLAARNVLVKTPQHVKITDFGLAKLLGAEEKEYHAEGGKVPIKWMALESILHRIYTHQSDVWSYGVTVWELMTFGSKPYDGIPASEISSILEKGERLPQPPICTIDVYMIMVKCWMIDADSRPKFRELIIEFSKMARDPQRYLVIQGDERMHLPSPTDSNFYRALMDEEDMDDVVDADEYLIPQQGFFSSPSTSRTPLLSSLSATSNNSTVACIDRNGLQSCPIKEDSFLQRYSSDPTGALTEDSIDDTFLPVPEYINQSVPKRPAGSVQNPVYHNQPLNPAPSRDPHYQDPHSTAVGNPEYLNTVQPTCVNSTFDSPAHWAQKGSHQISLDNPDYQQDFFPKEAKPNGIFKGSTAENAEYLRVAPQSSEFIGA
How it was run: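 Single-concentration screen at 1 μmol/L against a panel of 208 kinases, run as a commercial service; activity expressed relative to control.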

HCT-116 [14] = test: Induction of apoptosis in human HCT116 cells assessed as necrotic cells at 5 uM after 24 hrs by annexin V-FITC/propidium iodide staining based flow cytometry (reference value: 5.6%); format: functional
HCT-116 [15] = test: Effect on Wnt/beta-Catenin signaling in human HCT116 cells assessed as downregulation of beta-catenin protein level at 5 to 20 uM after 24 hrs by Western blotting analysis; format: functional, cell-based; conditions: dose 5-20 µM; how it was run: as §4

Vd [1]: 2.77 L/kg
inhibition [4]: 77%
Cmax [5]: 7020 ng/mL
MRT last at 48 h [6]: 6.21 h
inhibition [10]: Dose-Dependent Effect
AUC(0-inf) [12]: 41500 ng·h/mL
Activity [13]: 34.1%
Compound: O=C(NCCO)c1ccc2c(c1)nc(Nc1cccc(Cl)c1)c1ccncc12
Activity (HCT-116 [2]): Active
IC50 (L02): 96.7 µM
Activity [3]: Non-Toxic
Activity (HCT-116 [7]): Active
Activity (HCT-116 [8]): 5.36%
Activity [9]: Non-Toxic
IC50 (HT-29): 5.18 µM
inhibition (HCT-116 [11]): Active
Activity (HCT-116 [14]): 7%
Activity (HCT-116 [15]): Active
